# Test: Toxicity liver stage against HepG2, at 10uM
# Assay type: cell-based
# Set-up: test concentration 10 uM, cell line HepG2-A16-CD81EGFP
# Conditions: human, HepG2-A16-CD81EGFP cells; read-out: INHIBITION
# How it was run: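 Uninfected HepG2-A16-CD81EGFP cells, 3 × 10^3 per well, 1536-well, plated on prespotted compound at 10 μM final, parasite-free screening media added to match infected plates; puromycin 10 μM positive, DMSO 0.5% negative; run in parallel with 48 h PbLuc assay at 37 °C, 5% CO2; viability by CellTiter-Glo luminescence, normalized to controls.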
row,Structure (SMILES),cytotoxicity at 10 µM
1,COc1cccc(CN2C[C@@H](F)[C@@H](OCc3nc4cnccc4[nH]3)C2)c1,-1.72%
2,CCc1c(C)sc2c1c(N)nc(=O)n2CCN(C)C,3.85%
3,Cc1nn(-c2ccc(C(=O)O)cc2)c2c1C(C(F)(F)F)SCC(=O)N2 (centres undefined),-1.24%
4,CCc1nc(-c2noc3ccc(C(=O)N(C)CCOC)cc23)co1,-138%
5,COCC1c2nnn(CC3CC3)c2CCN1C(=O)CS(C)(=O)=O (centres undefined),-129%
6,O=C(NCC1CCCO1)c1nc2c(s1)CCCN2CC1CC1 (centres undefined),-0.843%
7,CC(=O)N1CC[C@H]2OCC[C@@H](C(=O)N3CCCCO3)[C@@H]2C1,-5.1%
8,O=C(NCC1CC1)C1CN(C(=O)c2ccncc2)CC12CCOCC2 (centres undefined),0.381%
9,Cc1cccc(Nc2noc3c2CN(C(=O)c2ccn(C)n2)CC3)c1C,-0.61%
10,COc1ccccc1N1CC(NC(=O)Cn2cc(C(C)C)nn2)CC1=O (centres undefined),11.5%
11,O=C(NCc1ccc2c(c1)OCO2)[C@H]1C=CCN1c1ncccn1,-4.52%
12,CN(C)c1ccc(CC2CCCN(c3cnccn3)C2)nn1 (centres undefined),4.71%
13,O=C(C1CCC1)N1CCCC(c2ccnc(Nc3cnccn3)n2)C1 (centres undefined),-22.7%
14,O=C(c1cscn1)N1CCC(Cc2cnc3[nH]ccc3c2)C1 (centres undefined),-26.5%
15,CCn1cnnc1CNC(=O)NC(c1ccccc1)C1CCCC1 (centres undefined),12%
16,CN(C)C(=O)Cn1cnc2c(Br)cccc2c1=O,-8.97%
17,CCc1cc(NC(=O)N2CCC(Oc3cccnc3)C2)n(C)n1 (centres undefined),5.95%
18,O=C(NCCN1CCOCC1)c1ccc(-c2ccccc2)[nH]c1=O,1.58%
19,Cc1ccc(C(=O)NCCN2CCOCC2)c(=O)[nH]1,-8.44%
20,CC1(NC(=O)Cc2csc(NC(=O)c3ccccc3)n2)CCS(=O)(=O)C1 (centres undefined),0.271%
21,O=C(NCCCN1CCOCC1)c1cc(-c2ccccc2)[nH]n1,-161%
22,NC(=O)CCS(=O)(=O)Cc1ccc(OCC(F)(F)F)cc1,-4.16%

row,Structure (SMILES),cytotoxicity at 10 µM
1,O=C1NCCN1C1CCN(Cc2ccccn2)CC1,4.08%
2,Cc1cnn(CC2CCCN2Cc2coc(-c3ccccc3)n2)c1 (centres undefined),-5.26%
3,CC1(c2ccccc2)CCC(=O)N(CC2(N3CCOCC3)CCCC2)C1 (centres undefined),8.8%
4,COCC1CCN(Cc2cc(O)c3c(C)ccc(C)c3n2)CC1,-6.09%
5,Clc1cccc2c3c([nH]c12)CCN(Cc1cc2n(n1)CCNC2)C3,-0.735%
6,O=C(O)C1(n2ccc(-c3ccco3)n2)CCN(Cc2ccsc2)CC1,-129%
7,CN1CCN(Cc2nnc(C3CCN(S(C)(=O)=O)CC3)n2C)CC1,4.67%
8,Cn1cc(C(=O)N2CC[C@H](N3CCOCC3)[C@H](CCCO)C2)cn1,-158%
9,Cc1cc(C2CCC2)nc(N2CCC3(CCCN(C)C3=O)C2)n1 (centres undefined),-6.62%
10,Cc1nonc1C(=O)N1CC[C@@]2(O)CCN(C3CCCCC3)C[C@H]2C1,-132%
11,Cc1ccc(C(N)=O)c(N2C[C@H]3OC(=O)N(C4CCCC4)[C@H]3C2)n1,5.54%
12,Cc1ccc(C2(C(=O)N3CCC(n4cc(C(C)O)nn4)CC3)CC2)cc1 (centres undefined),-2.26%
13,COC(=O)c1ccc(OC)c(CN2CCN(CC(C)C)C(=O)C2C)c1 (centres undefined),-20.3%
14,Cc1onc(N)c1S(=O)(=O)N1CCCCC1C (centres undefined),12.4%
15,CNc1ncccc1C(=O)N1CCc2c(nc(N)[nH]c2=O)C1,3.61%
16,Cc1cnn(CC2CCCN2C(=O)CCc2ccncc2)c1 (centres undefined),-10.6%
17,N#Cc1ccsc1C(=O)N1CCCN(Cc2cscn2)CC1,3.48%
18,Cc1noc2ncc(C(=O)NCC3CCOC3)cc12 (centres undefined),-1.47%
19,Cn1ccnc1CN1CCN(CC(O)c2cccc(F)c2)CC1 (centres undefined),1.59%
20,CCS(=O)(=O)N1CCCC2(CCCN2Cc2cccc(Cl)c2)C1 (centres undefined),-143%
21,c1cnc(NC[C@H]2OC[C@@H]3CCN(Cc4nccs4)C[C@@H]32)nc1,-3.38%
22,CCc1ccc(CN2Cc3nccn3CC(Cn3cncn3)C2)o1 (centres undefined),-137%
